From PubChem
Only some compounds are listed: those with a hit (about 1.4% of all), similar ones and a draw of the others.
CSN deneddyl inh: inhibitors of CSN-mediated cullin deneddylation, primary screen, biochemical, fluorescence polarization, uHTS; AID 651999, 2013; actives 0.38% (n = 360,000); inhibition, % at 12.5 µM; Purified CSN, SCF-Nedd8-OG deneddylation; COP9 signalosome complex subunit 5 (Homo sapiens), Q92905;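 active = pattern-corrected inhibition above about 35%, with an unprinted fluorescence ratio check between 0.5 and 1.5, limit read from the data, passing the limit was not always enough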
Target sequence (Q92905 whole entry, looked up, one chain of several): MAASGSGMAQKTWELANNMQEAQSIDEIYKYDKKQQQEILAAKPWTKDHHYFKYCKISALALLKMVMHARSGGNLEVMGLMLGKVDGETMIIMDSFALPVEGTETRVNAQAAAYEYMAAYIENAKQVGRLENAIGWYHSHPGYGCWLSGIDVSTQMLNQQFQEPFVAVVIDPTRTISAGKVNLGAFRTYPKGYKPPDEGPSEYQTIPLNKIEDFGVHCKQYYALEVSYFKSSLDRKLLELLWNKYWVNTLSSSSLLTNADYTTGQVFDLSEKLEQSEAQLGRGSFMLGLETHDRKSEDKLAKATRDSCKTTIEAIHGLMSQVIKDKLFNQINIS
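Schedule: reaction 90 min, room temperature / Assay system: HEK293T-derived human Csn5 enzyme / Input: Csn5 at 0.24 nM final / Measure: inhibition of Csn5 cleavage, % / Control set: substrate-only high control, full reaction low control / Technique: fluorescence polarization of the substrate / Buffer or medium: Tris/NaCl/DTT buffer, pH 7.5 / Reagent: SCFSkp2-Nedd8OG substrate at 10 nM final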
TPT1 inh: Candida albicans TPT1 enzyme inhibitors, primary screen, biochemical, fluorescence polarization; tRNA 2'-phosphotransferase TPT1 (Candida albicans SC5314); recombinant caTPT1, FP RNA substrate dephosphorylation; inhibition, % at 5 µM; actives 0.81% (n = 300,000); AID 1962, 2009;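 active = inhibition above the mean of all tested compounds plus 3 SD, set per screening campaign, cut at about 24% in these data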
HNF4A DNA FP: change in binding of human HNF4A to DNA, primary screen, biochemical, fluorescence polarization, FITC-DNA; 1 h; activity change, % at 10 µM; actives 0.3% (n = 360,000); Hepatocyte nuclear factor 4-alpha (Homo sapiens), P41235; in the data active = activity change above about 30%, passing the limit was not always enough
IDE cell inh: human IDE inhibitors in live cells, primary screen, fluorescence polarization, HEK cells, FAbetaB substrate; Insulin-degrading enzyme (Homo sapiens), P14735; FAbetaB cleavage; inhibition, % at 5.59 µM; actives 0.41% (n = 320,000); AID 434962, 2010;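 active = percent inhibition above the average of all tested compounds plus 3 SD, set per screening campaign, cut at about 16% in these data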;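 also: IDE supplied by intact live HEK cells; FP after avidin binding of uncleaved biotin substrate so inhibition keeps polarization high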
IDE cell activ: human IDE activators in live cells, primary screen, fluorescence polarization, HEK cells, FAbeta-B substrate; Insulin-degrading enzyme (Homo sapiens), P14735; AID 493087, 2011; activation, % at 5.96 µM; actives 0.073% (n = 340,000); FAbeta-B cleavage; 0% vehicle, 100% cell-free pure enzyme wells;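 active = activation above the mean of all tested compounds plus 3 SD, set per screening campaign, cut at about 17% in these data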
caTPT1 confirm: Candida albicans TPT1 inhibitors, confirmation, biochemical, fluorescence polarization, triplicate; inhibition, % at 5 µM; shares compounds with TPT1 inh; recombinant caTPT1, RNase T1 coupled; AID 2149, 2009; actives 74% (n = 2,400);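 active = inhibition above the primary screen limit, the mean inhibition of all tested compounds plus 3 SD, cut at about 25% in these data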
RNase T1 inh: RNase T1 inhibitors, counter-screen for TPT1 inhibitor project, biochemical, fluorescence polarization. shares compounds with TPT1 inh. AID 2153, 2009. RNase T1 cleavage, 1536-well. actives 83% (n = 2,400). inhibition, % at 5 µM;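 active = inhibition above the solvent-only control well mean plus 3 SD, limit set per screening run, cut at about 23% in these data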;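 also: inhibitors block cleavage so intact labeled substrate keeps polarization high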
Target sequence (P00651 whole entry, looked up): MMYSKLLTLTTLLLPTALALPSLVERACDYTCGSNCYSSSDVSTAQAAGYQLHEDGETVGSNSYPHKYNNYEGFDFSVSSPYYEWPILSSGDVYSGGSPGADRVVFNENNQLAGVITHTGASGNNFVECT
IDE inh confirm: human IDE inhibitors in live cells, confirmation, fluorescence polarization, HEK cells, FAbetaB substrate; AID 435028, 2010; shares compounds with IDE cell inh; FAbetaB cleavage; inhibition, % at 5.59 µM; actives 51% (n = 1,200);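 active = mean inhibition across triplicate wells above the cutoff set by the earlier primary insulin-degrading enzyme screen, cut at about 16% in these data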
HEK cytotox: cytotoxicity in HEK cells, cytotoxicity control for IDE inhibitor project, cell-based, luminescence; shares compounds with IDE cell inh; HEK293 cytotoxicity, ATP luminescence; inhibition, % at 5.59 µM; actives 28% (n = 1,200); AID 449730, 2010; in the data active = inhibition above about 22%
Of the large screens only hits and unclear results are named; the others gave an inactive call (follow-up assays come after a bar, where shown).

CCN1C(=O)/C(=C/C=C2/SCCN2C)SC1=S	TPT1 inh active, IDE cell inh 27 | caTPT1 confirm 168 | RNase T1 inh 157 | IDE inh confirm 69 | HEK cytotox inactive
COc1ccc(/C=C2\CCC/C(=C\c3ccc(OC)c(OC)c3OC)C2=O)c(OC)c1OC	none (no result: TPT1 inh, IDE cell inh)
CCCCn1nnnc1C(c1cccc2ccccc12)N1CCN(C/C=C/c2ccccc2)CC1 (stereo not drawn)	none (no result: TPT1 inh, IDE cell inh, IDE cell activ)
CC(=Nc1ccccc1)C1=C(O)COC1=O	none
COC(=O)[C@@]12C[C@@H](CC(=O)NCc3cccc(C(F)(F)F)c3)C(=O)N(CCc3ccc(OC)c(OC)c3)C1=CCC(C)(C)C2	none (no result: TPT1 inh, IDE cell inh, IDE cell activ)
CC(C)NC(=O)C1(C)CSCC(=O)N1Cc1ccco1 (stereo not drawn)	none (no result: TPT1 inh, IDE cell inh, IDE cell activ)
O=C(/C=C/c1ccc(N2CCC(c3ccccc3)=N2)cc1)c1ccccc1	TPT1 inh 115, IDE cell inh 112 (no result: CSN deneddyl inh, HNF4A DNA FP, IDE cell activ) | caTPT1 confirm 119 | RNase T1 inh 114 | IDE inh confirm 63 | HEK cytotox inactive
CCCCN1C(=O)/C(=C/C=C2/CC(C)(C)CN2C)SC1=S	TPT1 inh 169, IDE cell inh 107 | caTPT1 confirm 174 | RNase T1 inh 160 | IDE inh confirm 149 | HEK cytotox 28
O=C(/C=C/c1cn(CC(O)CN2CCCCC2)c2ccccc12)c1ccccc1 (stereo not drawn)	none (no result: TPT1 inh, IDE cell inh)
CCCCCCCCN1C(=O)[C@H](CC(=O)N2CCN(C(=O)OCC)CC2)C[C@@]2(C(=O)OC)CC(C)(C)CC=C12	none (no result: TPT1 inh, IDE cell inh, IDE cell activ)
CCOC(=O)/C(=C\C=C1/Sc2ccccc2N1CC)C(C)=O	TPT1 inh 186, IDE cell inh 123 | caTPT1 confirm 196 | RNase T1 inh 176 | IDE inh confirm 156 | HEK cytotox 23
Cc1cc(C)c(C)c(S(=O)(=O)N2CCN(C(=O)CNC(=O)c3ccco3)CC2)c1C	none (no result: TPT1 inh)
CCNC(=O)C1CCCN(C(=O)c2ccc3ccccc3c2)CC1 (stereo not drawn)	none (no result: TPT1 inh, IDE cell inh, IDE cell activ)
O=C(OCCN1C(=O)c2cccc3c(N4CCOCC4)ccc(c23)C1=O)c1ccc(Cl)cc1Cl	TPT1 inh 59, IDE cell inh 49 | caTPT1 confirm 64 | RNase T1 inh 70 | IDE inh confirm 48 | HEK cytotox 61
CC1CCN(c2ccc3c(c2)S(=O)(=O)c2cccc(C(=O)NCc4ccc(F)cc4)c2C3=O)CC1	none (no result: TPT1 inh)
O=C(Nc1cc2c3c(c1)CC(=O)N3CCC2)c1ccc(Cl)cc1	none
Cn1cc(/C=C/c2cc[n+](C)cc2)c2cc(F)ccc21	TPT1 inh 40, IDE cell inh 31 | caTPT1 confirm 49 | RNase T1 inh 56 | IDE inh confirm 75 | HEK cytotox 77
N#C/C(=C\c1ccc(N2CCOCC2)o1)c1nc2ccccc2[nH]1	TPT1 inh 182, IDE cell inh 20 | caTPT1 confirm 158 | RNase T1 inh 144 | IDE inh confirm 26 | HEK cytotox 29
CN(C)c1ccc(/C=C(/NC(=O)c2ccccc2Cl)C(=O)NCCN2CCOCC2)cc1	TPT1 inh 47, IDE cell inh 18 | caTPT1 confirm 120 | RNase T1 inh 128 | IDE inh confirm inactive | HEK cytotox inactive
O=C(NC(=O)c1ccccc1)C1=C(N2CCCC2)COC1=O	none (no result: TPT1 inh)
COc1cc2nc(/C=C/c3ccc(N(C)C)cc3)sc2cc1SC	TPT1 inh 155, IDE cell inh 70 | caTPT1 confirm 153 | RNase T1 inh 138 | IDE inh confirm 51 | HEK cytotox inactive
CCN(CC)c1ccc(/C=N/NC(=O)c2cccc(S(=O)(=O)N3CCOCC3)c2)c(O)c1	TPT1 inh 41, IDE cell inh 22 | caTPT1 confirm 58 | RNase T1 inh 67 | IDE inh confirm 37 | HEK cytotox 85
CCCCN1C(=O)C2Cc3c([nH]c4ccccc34)CN2C1=S (stereo not drawn)	TPT1 inh 25, IDE cell inh 30 | caTPT1 confirm inactive | RNase T1 inh 38 | IDE inh confirm 94 | HEK cytotox inactive
CCOC(=O)/C(C#N)=C\C=C1C=CN(C)C=C1	TPT1 inh 158, IDE cell inh 52 | caTPT1 confirm 173 | RNase T1 inh 167 | IDE inh confirm 38 | HEK cytotox inactive
O=C(NCCN1CCCCC1)c1cccc2c1C(=O)c1ccc(N3CCCC3)cc1S2(=O)=O	none (no result: TPT1 inh)
O=C(OCCN1C(=O)c2cccc3c(N4CCOCC4)ccc(c23)C1=O)c1cccc(Cl)c1	TPT1 inh 49, IDE cell inh 91 (no result: CSN deneddyl inh, HNF4A DNA FP, IDE cell activ) | caTPT1 confirm 62 | RNase T1 inh 70 | IDE inh confirm 81 | HEK cytotox 38
CCN1C(=O)/C(=C/C=C2/CCCN2C)OC1=S	TPT1 inh 78, HNF4A DNA FP 88, IDE cell inh 19 | caTPT1 confirm 106 | RNase T1 inh 116 | IDE inh confirm 26 | HEK cytotox inactive
COc1ccc(/C=c2\s/c(=C/C(=O)c3ccc(C)cc3)[nH]c2=O)cc1OC	TPT1 inh 103, HNF4A DNA FP 67, IDE cell inh 79 | caTPT1 confirm 117 | RNase T1 inh 115 | IDE inh confirm 78 | HEK cytotox inactive
CC(=O)C1CCC2C3CCC4=CC(=O)C=CC4(C)C3C(=O)CC12C (stereo not drawn)	none (no result: TPT1 inh, IDE cell inh)
O=C1C[C@@H]2c3c(cccc3CN1Cc1ccccc1Br)C[C@@H](O)[C@H]2O	none (no result: TPT1 inh, IDE cell inh)
O=C(NN1C(=O)/C(=C/c2cccs2)SC1=S)c1cccnc1	none (no result: IDE cell activ)
Cn1c(N)c(-c2ccccc2)c2ccc([N+](=O)[O-])cc2c1=O	TPT1 inh 84, HNF4A DNA FP 99, IDE cell inh 25 | caTPT1 confirm 89 | RNase T1 inh 92 | IDE inh confirm 25 | HEK cytotox 27
Cc1ccc(N=Cc2c(O)c3ccccc3n(C)c2=O)cc1	none (no result: TPT1 inh, IDE cell inh)
CCCOC(=O)c1cc(-c2ccc(C=O)o2)ccc1Cl	none
CN(C)c1ccc(/C=C(/NC(=O)c2ccccc2)C(=O)NCCN2CCOCC2)cc1	TPT1 inh 49, IDE cell inh 17 | caTPT1 confirm inactive | RNase T1 inh inactive | IDE inh confirm inactive | HEK cytotox inactive
